Key:
[1] = tested on: Human immunodeficiency virus 2; assay: Antiviral activity against HIV2 replication in human thymidine kinase deficient CEM cells assessed as virus-induced cytopathic effect; type: functional, organism-based; conditions: Human immunodeficiency virus 2, CCRF-CEM
Outline: (§1)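 CEM T-lymphocyte cultures (wild-type CEM/0 or thymidine kinase-deficient CEM/TK-) infected with HIV-1 or HIV-2; read-out is virus-induced cytopathic effect (giant cell formation). EC50 = 50% effective concentration, given as the mean of two to three independent experiments.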

[2] = Cytotoxicity against human wild type CEM/0 cells; type: cell-based; conditions: CCRF-CEM
Outline: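 Wild-type CEM cells; cytostatic activity reported as the 50% cytostatic concentration.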

[3] = Chemical stability assessed as half life of hydrolysis in 25 mM phosphate buffer at pH 7.3; type: physicochemical
Outline: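 Triesters incubated at pH 7.3 in aqueous 25 mM phosphate buffer and followed by HPLC. Half-life is taken from disappearance of the triester.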

[4] = Chemical stability assessed as half life of hydrolysis in RPMI-1640 culture medium at pH 7.6 in presence 10% heat-inactivated fetal calf serum; type: physicochemical
Outline: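 RPMI-1640 with 10% heat-inactivated fetal calf serum, pH 7.6 (the antiviral test medium), used in place of cell extract and run by the same HPLC procedure. Half-life is taken from disappearance of the triester.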

[5] = tested on: Human immunodeficiency virus 1; assay: Antiviral activity against HIV1 replication in human wild type CEM/0 cells assessed as virus-induced cytopathic effect; type: functional, organism-based; conditions: Human immunodeficiency virus 1, CCRF-CEM; outline: as §1
[6] = tested on: Human immunodeficiency virus 2; assay: Antiviral activity against HIV2 replication in human wild type CEM/0 cells assessed as virus-induced cytopathic effect; type: functional, organism-based; conditions: Human immunodeficiency virus 2, CCRF-CEM; outline: as §1
[7] = Chemical stability assessed as half life of hydrolysis in CEM cell extracts at pH 6.9; type: physicochemical, CCRF-CEM; conditions: human
Outline: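 T-lymphocyte CEM cell extracts at pH 6.9, analysed by HPLC. Half-life is taken from disappearance of the triester.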

SMILES | EC50 [1] [nM] | CC50 [2] [nM] | half-life [3] [h] | half-life [4] [h] | EC50 [5] [nM] | EC50 [6] [nM] | half-life [7] [min]
Cc1cn([C@H]2C=C[C@@H](COP3(=O)OCc4cc(C=O)cc(C(C)(C)C)c4O3)O2)c(=O)[nH]c1=O (some centres not stated) | 15000 | 33000 |  |  |  |  | 
CC(=O)OC(OC(C)=O)c1cc2c(c(C(C)(C)C)c1)OP(=O)(OC[C@@H]1C=C[C@H](n3cc(C)c(=O)[nH]c3=O)O1)OC2 (some centres not stated) | 780 | 19000 |  |  |  |  | 
CC(=O)c1ccc2c(c1)COP(=O)(OC[C@@H]1C=C[C@H](n3cc(C)c(=O)[nH]c3=O)O1)O2 (some centres not stated) | > 50000 | 148000 | 0.3 | 0.6 | 1300 | 3000 | 
CC(=O)c1cc(C)c2c(c1)COP(=O)(OC[C@@H]1C=C[C@H](n3cc(C)c(=O)[nH]c3=O)O1)O2 (some centres not stated) | 36000 | 96000 | 0.75 | 1 | 540 | 2200 | 
Cc1cn([C@H]2C=C[C@@H](CO[P@@]3(=O)OCc4cc(C(OC(=O)C(C)C)OC(=O)C(C)C)cc(C(C)(C)C)c4O3)O2)c(=O)[nH]c1=O | 3600 | 40000 |  |  |  |  | 
CC(=O)OC(OC(C)=O)c1cc2c(c(C(C)(C)C)c1)O[P@](=O)(OC[C@@H]1C=C[C@H](n3cc(C)c(=O)[nH]c3=O)O1)OC2 | 290 | 17000 |  |  |  |  | 
CC(=O)OC(OC(C)=O)c1cc2c(c(C(C)(C)C)c1)O[P@@](=O)(OC[C@@H]1C=C[C@H](n3cc(C)c(=O)[nH]c3=O)O1)OC2 | 3900 | 51000 |  |  |  |  | 
C=C(OC(C)=O)c1cc2c(c(C(C)(C)C)c1)O[P@](=O)(OC[C@@H]1C=C[C@H](n3cc(C)c(=O)[nH]c3=O)O1)OC2 | 270 | 20000 | 13.5 | 7.6 | 210 | 800 | 2.4
C=C(OC(C)=O)c1cc2c(c(C(C)(C)C)c1)O[P@@](=O)(OC[C@@H]1C=C[C@H](n3cc(C)c(=O)[nH]c3=O)O1)OC2 | 1700 | 67000 | 11.3 | 3.7 | 470 | 1100 | 2.4
Cc1cn([C@H]2C=C[C@@H](CO[P@@]3(=O)OCc4cc(C=O)cc(C(C)(C)C)c4O3)O2)c(=O)[nH]c1=O | 10000 | 41000 |  |  |  |  | 
CC(=O)c1cc2c(c(C(C)(C)C)c1)O[P@@](=O)(OC[C@@H]1C=C[C@H](n3cc(C)c(=O)[nH]c3=O)O1)OC2 | 2800 | 64000 | 2.3 | 2 | 750 | 1200 | 
C=C(OC(C)=O)c1ccc2c(c1)COP(=O)(OC[C@@H]1C=C[C@H](n3cc(C)c(=O)[nH]c3=O)O1)O2 (some centres not stated) | > 50000 | 111000 | 1.4 | 1 | 650 | 800 | 7.8
Cc1cn([C@H]2C=C[C@@H](CO[P@]3(=O)OCc4cc(C=O)cc(C(C)(C)C)c4O3)O2)c(=O)[nH]c1=O | 2600 | 27000 |  |  |  |  | 
Cc1cn([C@H]2C=C[C@@H](CO[P@]3(=O)OCc4cc(C(OC(=O)C(C)C)OC(=O)C(C)C)cc(C(C)(C)C)c4O3)O2)c(=O)[nH]c1=O | 1400 | 14000 |  |  |  |  | 
Cc1cn([C@H]2C=C[C@@H](COP3(=O)OCc4cc(C(OC(=O)C(C)C)OC(=O)C(C)C)cc(C(C)(C)C)c4O3)O2)c(=O)[nH]c1=O (some centres not stated) | 2400 | 20000 |  |  |  |  | 
CC(=O)c1cc2c(c(C(C)(C)C)c1)OP(=O)(OC[C@@H]1C=C[C@H](n3cc(C)c(=O)[nH]c3=O)O1)OC2 (some centres not stated) | 1700 | 49000 | 2.3 | 2.5 | 450 | 870 | 
C=C(OC(C)=O)c1cc2c(c(C(C)(C)C)c1)OP(=O)(OC[C@@H]1C=C[C@H](n3cc(C)c(=O)[nH]c3=O)O1)OC2 (some centres not stated) | 1700 | 49000 | 12.3 | 5.2 | 470 | 880 | 2.4
CC(=O)c1cc2c(c(C(C)(C)C)c1)O[P@](=O)(OC[C@@H]1C=C[C@H](n3cc(C)c(=O)[nH]c3=O)O1)OC2 | 550 | 56000 | 2.3 | 3.2 | 180 | 510 | 
C=C(OC(C)=O)c1cc(C)c2c(c1)COP(=O)(OC[C@@H]1C=C[C@H](n3cc(C)c(=O)[nH]c3=O)O1)O2 (some centres not stated) | 730 | 18000 | 6.1 | 1.8 | 180 | 400 | 4.2
Cc1cn([C@H]2C=C[C@@H](CO)O2)c(=O)[nH]c1=O [STAVUDINE] | 69000 | 220000 |  |  | 850 | 1100 | 
